PHOSPHO1 block = PubChem AID 1565. inhibition, % at 13.3 µM. recombinant PHOSPHO1, absorbance phosphatase assay. 290,000 compounds, 1.1% hits; in the data active means inhibition above about 60%
RanGTP-Imp inh = inhibitors of RanGTP-importin-beta interaction, primary screen, biochemical, FRET, CFP-Ran, YFP-importin-beta, homogeneous; inhibition, % (test concentration not listed); 300,000 compounds, 1.1% hits; cell-free CFP-Ran/YFP-importin-beta FRET ratio; Ran GTPase (GTP-bound) - importin-beta complex;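 active means more than half of the replicate wells show a fall in the fluorescence ratio signal beyond about 16%, limit read from the data, passing the limit was not always enough; inconclusive means exactly half of the replicate wells pass the set limit; inactive means fewer than half of replicates pass the limit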
HMGR II inh = inhibitors of E. faecalis class II HMGR, primary screen, biochemical, Enterococcus faecalis; HMG-CoA reductase (Enterococcus faecalis, mvaE); purified E. faecalis HMGR, NADPH absorbance 340 nm kinetic; inhibition, % at 10 µM; 190,000 compounds, 0.41% hits;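 active means inhibition above a set limit, the median over all tested compounds plus 3 SD, cut at about 9.5% in these data; inconclusive means no clear call, values can overlap the other calls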;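 further: enzyme runs in reverse so mevalonate oxidation gives rising NADPH absorbance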
Runt-CBFb FRET = inhibitors of RUNX1 Runt–CBFb binding, primary screen, biochemical, FRET, Cerulean-Runt, Venus-CBFb, uHTS; Runt-related transcription factor 1 (Homo sapiens) + Core-binding factor subunit beta …; Cerulean-Runt/Venus-CBFb FRET ratio 530/480, 1 h; inhibition, % at 20 µM; 220,000 compounds, 0.46% hits; AID 1496, 2009;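 active means inhibition over about 50% at 20 µM in the single-dose screen, limit read from the data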
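Assay system: Cerulean-Runt domain / Medium: Tris 50 mM pH 7.5, KCl, K2SO4, 0.01% BSA / Timing: protein complex preformed 1 h, compound exposure 1 h, room temperature, dark / Measured by: FRET, excitation 422 nm, emission at 530 and 480 nm / Evaluation: loss of energy transfer signal / Control set: 5 µM unlabeled CBFb as full-inhibition high control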
Runt-SMMHC FRET = inhibitors of RUNX1 Runt–CBFb-SMMHC binding, primary screen, biochemical, FRET, Cerulean-Runt, Venus-CBFb-SMMHC, uHTS | Runt-related transcription factor 1 (Homo sapiens) + Core-binding factor subunit beta … | Cerulean-Runt/Venus-CBFb-SMMHC FRET ratio 530/480, 1 h | inhibition, % at 20 µM | 220,000 compounds, 0.74% hits;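 active means mean inhibition across duplicate retests at 20 µM reaching about 50%, limit read from the data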;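 further: inhibitors lower the FRET ratio by blocking Runt binding to CBFb-SMMHC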
Wee1 degr inh = Wee1 degradation inhibitors, primary screen, cell-based, HeLa, Wee1K328M-luciferase, luminescence | HeLa Luc-Wee1K328M stability; 100% = proteasome inhibitor MG132 effect | reporter increase, % at 5 µM | 220,000 compounds, 1.2% hits | AID 1321, 2008;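 active means activation above the mean of all tested compounds plus 3 SD, set per screening run, cut at about 8.8% in these data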;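 further: cells exposed to compound for 20 h before luminescence read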
Target sequence (P30291 whole entry K328M): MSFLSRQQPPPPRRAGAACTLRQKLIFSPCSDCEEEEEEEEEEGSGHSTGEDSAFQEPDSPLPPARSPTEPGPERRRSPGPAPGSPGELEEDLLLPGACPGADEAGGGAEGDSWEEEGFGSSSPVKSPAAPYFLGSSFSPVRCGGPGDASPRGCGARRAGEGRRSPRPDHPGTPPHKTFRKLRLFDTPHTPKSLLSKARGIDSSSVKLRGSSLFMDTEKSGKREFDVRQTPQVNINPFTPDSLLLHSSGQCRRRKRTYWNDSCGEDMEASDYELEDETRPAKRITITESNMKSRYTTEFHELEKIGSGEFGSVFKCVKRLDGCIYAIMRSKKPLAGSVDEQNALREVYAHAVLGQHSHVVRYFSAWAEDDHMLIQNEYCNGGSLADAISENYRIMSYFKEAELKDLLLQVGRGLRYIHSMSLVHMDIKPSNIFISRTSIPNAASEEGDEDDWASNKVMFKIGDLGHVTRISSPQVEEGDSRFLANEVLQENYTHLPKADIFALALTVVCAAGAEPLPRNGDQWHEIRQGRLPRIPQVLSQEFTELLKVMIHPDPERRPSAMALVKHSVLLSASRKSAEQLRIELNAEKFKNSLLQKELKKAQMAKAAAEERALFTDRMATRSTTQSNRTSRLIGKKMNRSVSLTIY
Numbers stand for hits; . = inactive; ? = inconclusive; / = no result given. Sampled rows, rich in hits. Any-hit rate of the full collection: about 3.4%.

SMILES	PHOSPHO1 block	RanGTP-Imp inh	HMGR II inh	Runt-CBFb FRET	Runt-SMMHC FRET	Wee1 degr inh
Cc1cc(COc2ccccc2)oc1C(=O)O	.	.	/	/	/	/
CCCCn1c(CCn2nc(C)c(Br)c2C)n[nH]c1=S	89.8	.	.	.	.	.
O=C(CCn1c(=S)[nH]c2ccccc2c1=O)N1CCCCC1	.	.	/	/	/	/
COc1cc(-c2nnc(NC(=O)CCS(=O)(=O)c3ccccc3)o2)cc(OC)c1OC	/	.	/	/	/	/
C=Cc1ccc(Cn2nc(-c3ccc(C)cc3)ccc2=O)cc1	.	.	/	/	/	/
O=c1c(/C=N/Nc2ccccc2)c(Sc2nnnn2-c2ccccc2)nc2ccccn12	93.0	/	.	.	.	.
COc1ccc2c(c1)c(C(=O)CN1CCOCC1)c(C)n2C	.	.	.	.	.	.
Cc1cc(=O)oc2cc3c(cc12)OCCN3	.	97.1	.	.	.	.
Cc1nn(CC(=O)Nc2cccc(Cl)c2)c(=O)c2cc(-c3ccccc3)nn12	65	.	/	/	/	/
COCCN1CSC(=S)N(Cc2ccco2)C1	94	.	.	.	.	.
CC(C(=O)Nc1ccc(S(=O)(=O)N2CCOCC2)cc1)N1CCN(c2ccccn2)CC1 (stereo unspecified)	.	.	13.3	.	.	.
Cc1ccccc1OCC(=O)OCC(=O)Nc1cc(S(C)(=O)=O)ccc1Cl	/	.	/	/	/	/
COC(=O)c1ccc2c(=O)n(Cc3ccc4c(c3)OCO4)c(=S)[nH]c2c1	.	.	/	/	/	/
CCCN=C(C)C1=C(O)c2ccccc2C1=O	.	.	.	.	.	9.1
CCOc1ccc(NC(=O)c2sc(NC(C)=O)c(C(=O)OC)c2C)cc1	.	.	.	.	.	.
CCNS(=O)(=O)c1ccc(CCC(=O)NCc2ccncc2)cc1	.	.	/	/	/	/
O=c1[nH]n2c(=O)c3c([nH]c2c1N=Nc1cccc(Cl)c1)CCCC3	76	?	.	.	.	.
COc1ccc(CCNC(=O)Cn2c([N+](=O)[O-])cnc2C)cc1OC	.	.	.	.	.	10.8
COCC(=O)/C=C1\Sc2ccccc2N1C	.	.	.	.	.	.
Cc1nc2ccccn2c1/C(O)=C1\C(=O)C(=O)N(CCN(C)C)C1c1cccnc1 (stereo unspecified)	.	?	.	.	.	.
COc1ccccc1-c1c(C)oc2c(CN3CCOCC3)c(O)ccc2c1=O	.	.	/	/	/	/
O=C(C1=NN[C@@H]2C(=O)N(c3cccc(F)c3)C(=O)[C@H]12)c1ccc2ccccc2n1	.	.	.	.	.	.
COc1cc(C(=O)NNC(=S)NC(=O)/C=C/c2ccccc2)cc(OC)c1OC	87	.	/	.	.	.
CC(NC(=O)c1cc(=O)[nH]c2ccccc12)c1ccccc1 (stereo unspecified)	.	.	12	.	.	.
COCC(C)N1CCC(n2nccc2NC(=O)CCOc2ccccc2)CC1 (stereo unspecified)	.	.	/	/	/	/
SMILES	PHOSPHO1 block	RanGTP-Imp inh	HMGR II inh	Runt-CBFb FRET	Runt-SMMHC FRET	Wee1 degr inh
COCCNC(=O)Cn1cc(/C=C(\C#N)C(=O)NC2CCCC2)c2ccccc21	.	52	/	/	/	/
Cc1nc2c(ccc3nc(NC(=O)C4CC4)sc32)s1	62	.	.	.	.	.
O=S(=O)(NC(=NC1CCCC1)C(F)(F)F)c1ccccc1	.	.	.	.	.	.
Cc1ccc(O)c(N=Cc2sc3ccccc3c2Cl)c1	.	.	.	.	.	.
COc1ccc(NC(=O)C(=O)N/N=C\c2ccc(CNC(=O)C(=O)Nc3ccc(C)c(C)c3)o2)c(OC)c1	.	.	/	/	/	/
C=CCNC(=O)C(C#N)c1nc2ccccc2nc1N1CCCCCC1 (stereo unspecified)	.	74	.	.	65	.
COc1ccccc1NC(=S)NC(=O)c1ccc(-c2ccc(Cl)cc2)o1	.	.	.	.	.	14

High-throughput results as filed in PubChem BioAssay.
